OPRM1-OPRD1 ag: agonists of OPRM1-OPRD1 heterodimerization, primary screen, cell-based, luminescence; 0.3% of 340,000 active; activation, % at 9.3 µM; cells
Arr AP2 block: inhibitors of beta-arrestin/AP2 binding, primary screen, biochemical, GPCR trafficking, flow cytometry; AID 504490, 2011; inhibition, % at 10 µM; FITC-arrestin peptide / GST-AP2 beads; AP2 beta2 appendage carries R879A mutation; 0.31% of 340,000 active; beta-arrestin 1 C-terminal peptide binding to AP2 beta2-adaptin appendage (human);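 active = inhibition above a set limit, near 3 SD of compounds lacking own fluorescence, cut at about 54% in these data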
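Measured by: flow cytometry, FL1 (488/535 nm); Material: AP2 appendage R879A on GSH beads; Evaluation: percent response; Timing: pre-incubation 12 min, peptide binding 1 h, room temperature; Also added: 50 nM FITC-arrestin peptide; Medium: PBS with 0.05% Tween 20 and 0.1% BSA.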
HTR5A ag: HTR5A agonists in luminescence cell assay, primary screen, counter-screen for OPRM1-OPRD1 heterodimer agonist project, full-deck HTS | 5-hydroxytryptamine receptor 5A (Homo sapiens), P47898 | cell-based | activation, % at 9.3 µM | 0.61% of 340,000 active | AID 504692, 2011; in the data active = activation mostly above about 9.5%, no sharp cut-off; inactive = mostly below about 7.6%
MOR-DOR inv ag: inverse agonists of MOR-DOR heterodimerization, primary screen, cell-based, luminescence | Mu-type opioid receptor (Homo sapiens) + Delta-type opioid receptor (Homo sapiens), … | cell-based MOR-DOR heterodimer luminescence, inverse agonism | inhibition, % at 9.3 µM | 0.21% of 340,000 active; in the data active = inhibition above about 22%, passing the limit was not always enough
HTR5A inv ag: HTR5A inverse agonists in luminescence cell assay, primary screen, counter-screen for OPRM1-OPRD1 heterodimer inverse agonist project, full-deck HTS | AID 504634, 2011 | 0.083% of 340,000 active | HTR5A cell line, inverse agonism | 5-hydroxytryptamine receptor 5A (Homo sapiens), P47898 | inhibition, % at 9.3 µM; in the data active = inhibition mostly above about 23%, no sharp cut-off; inactive = mostly below about 18%
DAGLB inhibitor: DAGLB lipase inhibitors, primary screen, biochemical, fluorescence, HTS | AID 504411, 2011 | 0.059% of 340,000 active | Diacylglycerol lipase-beta (Homo sapiens), Q8NCG7 | inhibition, % at 5.17 µM | HEK293T DAGLB membrane lysate, EnzChek fluorogenic substrate; in the data active = inhibition above about 34%
Target sequence (Q8NCG7 whole entry, looked up): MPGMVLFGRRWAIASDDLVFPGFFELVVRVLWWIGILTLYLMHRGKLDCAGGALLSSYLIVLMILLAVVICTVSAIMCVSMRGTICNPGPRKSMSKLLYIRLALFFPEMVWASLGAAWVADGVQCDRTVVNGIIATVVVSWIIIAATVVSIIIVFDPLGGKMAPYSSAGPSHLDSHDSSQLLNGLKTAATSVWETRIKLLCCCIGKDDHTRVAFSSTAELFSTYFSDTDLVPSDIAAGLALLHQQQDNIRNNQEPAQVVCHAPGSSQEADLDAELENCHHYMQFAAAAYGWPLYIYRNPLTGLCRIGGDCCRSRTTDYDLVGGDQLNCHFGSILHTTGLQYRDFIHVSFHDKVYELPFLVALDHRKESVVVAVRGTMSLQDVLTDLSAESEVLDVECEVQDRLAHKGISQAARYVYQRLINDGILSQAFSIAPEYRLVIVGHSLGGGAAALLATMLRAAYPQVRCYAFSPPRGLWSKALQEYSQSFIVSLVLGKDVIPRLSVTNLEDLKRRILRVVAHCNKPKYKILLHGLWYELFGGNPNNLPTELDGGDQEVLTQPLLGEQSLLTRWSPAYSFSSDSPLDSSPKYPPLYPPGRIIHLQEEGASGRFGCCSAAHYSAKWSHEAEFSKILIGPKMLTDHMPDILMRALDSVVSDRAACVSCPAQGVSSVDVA
MOR-DOR ag conf: agonists of MOR-DOR heterodimerization, confirmation, cell-based, luminescence; shares compounds with OPRM1-OPRD1 ag; cells, luminescence complementation; activation, % at 9.3 µM; 45% of 830 active
HTR5A ag ctr2: HTR5A agonists in cells, counter-screen for OPRM1-OPRD1 heterodimer agonist project, cell-based, luminescence. shares compounds with OPRM1-OPRD1 ag. HTR5A agonist counterscreen. activation, % at 9.3 µM. 8% of 830 active. AID 504905, 2011; in the data active = activation above about 17%
Large screens that a line does not name were inactive (follow-up assays come after a bar, where shown). Sampled rows, rich in hits. Any-hit rate of the full collection: about 1.4%. Rule as the data show it, unless noted: active = activation above about 18%; inactive = the rest.

COc1ccc(NC(=O)c2cc3ccccc3o2)cc1S(=O)(=O)N1CCCCC1	OPRM1-OPRD1 ag 21 | MOR-DOR ag conf inactive | HTR5A ag ctr2 inactive
COCCn1c(SCC(=O)N2CCCC2)nnc1C(C)C	none
CCCOc1ccc(CNC(=O)C2CCN(c3nnc(N4CCCC4=O)s3)CC2)cc1	none
O=C(O)c1cccc(NC2=C(Cl)C(=O)c3ccccc3C2=O)c1	OPRM1-OPRD1 ag 22 | MOR-DOR ag conf inactive | HTR5A ag ctr2 inactive
CCOC(=O)C1(CCc2ccccc2)CCN(Cc2ccc(O)cc2)CC1	none
Clc1c(-c2nnc3n2CCCCC3)sc2ccccc12	none
CSCCCNC(=O)c1ccc(OC2CCN(CCc3ccccc3)CC2)cc1	OPRM1-OPRD1 ag 22 | MOR-DOR ag conf 32 | HTR5A ag ctr2 inactive
Cc1c(Nc2ccc3nonc3c2[N+](=O)[O-])c(=O)n(-c2ccccc2)n1C	none
Cc1ccc(CN2CCC(C(=O)c3ccc(F)cc3)CC2)cc1	none (no result: OPRM1-OPRD1 ag, Arr AP2 block, HTR5A ag, MOR-DOR inv ag, HTR5A inv ag)
CN1CCN(c2ccc(NC(=O)c3ccc(-c4ccc(Br)cc4)o3)cc2)CC1	OPRM1-OPRD1 ag 345, HTR5A ag 17 | MOR-DOR ag conf 36 | HTR5A ag ctr2 inactive
CCOC(=O)C1(CC2CCCCO2)CCN(Cc2cc(F)ccc2-n2cccn2)CC1 (stereo unspecified)	OPRM1-OPRD1 ag 61 | MOR-DOR ag conf 66 | HTR5A ag ctr2 inactive
CCOC(=O)C1(CC2CCCCO2)CCN(Cc2nc3ccccc3[nH]2)CC1 (stereo unspecified)	OPRM1-OPRD1 ag 29 | MOR-DOR ag conf 27 | HTR5A ag ctr2 inactive
CCC1CCCCN1CCN1C(=O)C2C(C(=O)Nc3ccc(OC)cc3)C3C=CC2(O3)C1C(=O)NC1CCCCC1 (stereo unspecified)	OPRM1-OPRD1 ag 34 | MOR-DOR ag conf inactive | HTR5A ag ctr2 inactive
CC1=CC(C)(C)N=C(Nc2nc(C)c3cc(C)cc(C)c3n2)N1	OPRM1-OPRD1 ag 19 | MOR-DOR ag conf 21 | HTR5A ag ctr2 inactive
Clc1ccc2c(N/N=C/c3ccccc3Br)ccnc2c1	OPRM1-OPRD1 ag 52 | MOR-DOR ag conf 53 | HTR5A ag ctr2 inactive
Cc1ccc(S(=O)(=O)N2C[C@H]3C(=O)C[C@@H](c4ccc(Cl)cc4)N(S(=O)(=O)c4ccccc4C)[C@H]3C[C@H]2c2ccccc2)cc1	none (no result: OPRM1-OPRD1 ag, Arr AP2 block, HTR5A ag, MOR-DOR inv ag, HTR5A inv ag)
CCn1cc(CN2CCCC(C(=O)Nc3ccc(-c4nc5ccccc5[nH]4)cc3)C2)c(C)n1 (stereo unspecified)	OPRM1-OPRD1 ag 31 | MOR-DOR ag conf inactive | HTR5A ag ctr2 inactive
COc1ccc(C[C@H]2CN3C(=NC[C@@H]3Cc3ccccc3)N2CCNC(=O)c2ccc(C)c(Br)c2)cc1	OPRM1-OPRD1 ag 22 | MOR-DOR ag conf inactive | HTR5A ag ctr2 inactive
NC(N)=NC(=O)c1nc(Cl)c(N2CCCCCC2)nc1N	OPRM1-OPRD1 ag 72 | MOR-DOR ag conf 95 | HTR5A ag ctr2 inactive
CCn1c(SCC(=O)Nc2oc(C)c3c(C)n[nH]c(=O)c23)nnc1-c1ccco1	none (no result: OPRM1-OPRD1 ag, Arr AP2 block, HTR5A ag, MOR-DOR inv ag, HTR5A inv ag)
COc1ccc(-c2nonc2NC(=O)c2ccco2)cc1OC	none
CC1CCN(S(=O)(=O)c2ccc3c(c2)C(=NO)c2cc(S(=O)(=O)N4CCC(C)CC4)ccc2-3)CC1	OPRM1-OPRD1 ag 30 | MOR-DOR ag conf inactive | HTR5A ag ctr2 inactive
OCC1(CCc2ccccc2)CCN(Cc2cccn2-c2cccnc2)CC1	OPRM1-OPRD1 ag 144 | MOR-DOR ag conf 384 | HTR5A ag ctr2 inactive
CCCOc1ccc(C(=O)Nc2ccc(N3CCN(C(=O)c4ccco4)CC3)cc2)cc1	OPRM1-OPRD1 ag 23 | MOR-DOR ag conf inactive | HTR5A ag ctr2 inactive
Cc1cc(C(=O)CCl)c(C)n1CCc1ccc(F)cc1	none
CCOc1ccc(Oc2ccc(NS(=O)(=O)c3ccc(CCC(=O)O)cc3)cc2)cc1	none (no result: OPRM1-OPRD1 ag, Arr AP2 block, HTR5A ag, MOR-DOR inv ag, HTR5A inv ag)
N=c1n(Cc2ccc(Cl)cc2)c2ccccc2n1CC(O)COc1ccccc1 (stereo unspecified)	OPRM1-OPRD1 ag 94, HTR5A ag 14 | MOR-DOR ag conf inactive | HTR5A ag ctr2 inactive
O=C(CSc1nc2ccccc2o1)N1N=C(c2cccs2)CC1c1ccc(F)cc1 (stereo unspecified)	none
CN(C)S(=O)(=O)c1ccc(-c2csc(N/N=C/c3ccc(O)cc3)n2)cc1	OPRM1-OPRD1 ag 38 | MOR-DOR ag conf 157 | HTR5A ag ctr2 inactive
O=C(CSc1ccc(Cl)cc1)Nc1ccc(-c2nc3ccccc3[nH]2)cc1	OPRM1-OPRD1 ag 32, HTR5A ag 13 | MOR-DOR ag conf 171 | HTR5A ag ctr2 inactive
C[C@H]1O[C@@H](O[C@H]2[C@@H](O)C[C@H](O[C@H]3[C@@H](O)C[C@H](O[C@H]4CC[C@@]5(C)[C@H](CC[C@@H]6[C@@H]5C[C@@H](O)[C@]5(C)[C@@H](C7=CC(=O)OC7)CC[C@]65O)C4)O[C@@H]3C)O[C@@H]2C)C[C@H](O)[C@@H]1O	OPRM1-OPRD1 ag 65 | MOR-DOR ag conf inactive | HTR5A ag ctr2 105
COc1cccc(-c2nc(NCc3ccco3)c3ccccc3n2)c1O	OPRM1-OPRD1 ag 26 | MOR-DOR ag conf inactive | HTR5A ag ctr2 24
CN(CC(=O)NCc1ccco1)CC(=O)Nc1cc(S(C)(=O)=O)ccc1Cl	none
CC#CC[N+](C)(C)CCCCCCCC	none
O=C(Cc1ccccc1)NCc1ccncc1	none
O=C(NNC(=O)c1ccc2nc[nH]c2c1)c1ccccc1	none
CN1CCN(Cc2nc3ccccc3c(=O)n2Cc2nc(-c3cccc([N+](=O)[O-])c3)cs2)CC1	none (no result: OPRM1-OPRD1 ag, HTR5A ag, MOR-DOR inv ag, HTR5A inv ag, DAGLB inhibitor)
CN(C)C(CNC(=O)CSC(=S)N1CCCC1)c1ccccc1 (stereo unspecified)	OPRM1-OPRD1 ag 195 | MOR-DOR ag conf 183 | HTR5A ag ctr2 inactive
CCN(CC)CCCN(C(=O)c1cccs1)c1nc(-c2ccc(OC)cc2)cs1	OPRM1-OPRD1 ag 51 | MOR-DOR ag conf inactive | HTR5A ag ctr2 27
CN(C)CCCNC(=O)c1ccc(Cl)c(S(=O)(=O)N2CCCCCC2)c1	none
COc1ccc(CNC(=O)[C@H](C)NC(=O)C2CC(=O)N(c3ccc(OC)cc3)C2)cc1 (stereo partly specified)	none
COC(=O)C[C@H]1C[C@H]2c3cc(NC(=O)C4CCC4)ccc3O[C@H]2[C@H](CO)O1	none (no result: OPRM1-OPRD1 ag, Arr AP2 block, HTR5A ag, MOR-DOR inv ag, HTR5A inv ag)
CN(C)C(CNC(=O)c1cccc(C(F)(F)F)c1)c1ccco1 (stereo unspecified)	OPRM1-OPRD1 ag 18 | MOR-DOR ag conf 45 | HTR5A ag ctr2 inactive
